Measurements of several laboratories.
Protocols differ between the studies behind these lines.
Cell line: CCRF-CEM
Read-out: cell growth or viability

Structure (SMILES)	method	time	IC50 [µM]
O=C(CN1C(=O)SC(=Cc2ccc(F)cc2)C1=O)Nc1ccc(Cl)cc1C(F)(F)F	MTT	48 h	38
CC[C@]1(O)C[C@@H]2CN(CCc3c([nH]c4ccccc34)[C@@](C(=O)OC)(c3cc4c(cc3OC)N(C)[C@H]3[C@@](O)(C(=O)OC)[C@H](OC(C)=O)[C@]5(CC)C=CCN6CC[C@]43[C@@H]65)C2)C1	MTT	72 h	0.002
COc1ccc2oc(C(=O)c3ccccc3)cc2c1-c1ccccc1	–	72 h	> 50
O=C(CN1C(=O)SC(=Cc2ccccc2)C1=O)Nc1ccc(Cl)cc1C(F)(F)F	MTT	48 h	47.5
COc1cccc(C(=O)c2cc3c(-c4ccccc4)c(O)ccc3o2)c1	–	72 h	35
O=C1C(=Cc2ccccc2)CN(C(=O)C(=O)N2CC(=Cc3ccccc3)C(=O)C(=Cc3ccccc3)C2)CC1=Cc1ccccc1	–	72 h	0.75
Cc1ccc(C=C2SC(=O)N(CC(=O)Nc3ccc(F)cc3F)C2=O)cc1C	MTT	48 h	31.9
COc1ccccc1C(=O)c1cc2c(-c3ccccc3)c(OC)ccc2o1	–	72 h	> 50
CC[C@]1(O)C[C@H]2CN(CCc3c([nH]c4ccccc34)[C@@](C(=O)OC)(c3cc4c(cc3OC)N(C=O)[C@H]3[C@@](O)(C(=O)OC)[C@H](OC(C)=O)[C@]5(CC)C=CCN6CC[C@]43[C@@H]65)C2)C1	fluorescence	72 h	0.0104
COc1ccc(C(=O)c2cc3c(-c4ccccc4)c(OC)ccc3o2)cc1	–	72 h	1.5
COc1ccccc1CCc1cc(C#N)c(N)s1	–	48 h	6.8
O=C1NC(=NCc2cccs2)S/C1=C\c1ccc2ncccc2c1	–	–	2.5
O=C1C(=Cc2ccccc2)CN(C(=O)CCC(=O)N2CC(=Cc3ccccc3)C(=O)C(=Cc3ccccc3)C2)CC1=Cc1ccccc1	–	72 h	1.21
COC(=O)c1cc(CCc2ccccc2OC)sc1N	–	48 h	1.2
COc1cccc2c1C(=O)c1c(O)c3c(c(O)c1C2=O)C[C@@](O)(C(=O)CO)C[C@@H]3O[C@H]1C[C@H](N)[C@H](O)[C@H](C)O1	resazurin	72 h	0.01
CCOC(=O)c1cc(CCc2cc(OC)ccc2OC)sc1N	–	48 h	0.4
O=C1C(=Cc2ccccc2)CN(C(=O)CC(=O)N2CC(=Cc3ccccc3)C(=O)C(=Cc3ccccc3)C2)CC1=Cc1ccccc1	–	72 h	0.2
CCOC(=O)c1c(N)sc(CCc2cc(OC)ccc2OC)c1C(=O)OCC	–	48 h	20
CC(=O)O[C@H]1C(=O)[C@@]2(C)[C@H]([C@H](OC(=O)c3ccccc3)[C@]3(O)C[C@H](OC(=O)[C@H](O)[C@@H](NC(=O)c4ccccc4)c4ccccc4)C(C)=C1C3(C)C)[C@]1(OC(C)=O)CO[C@@H]1C[C@@H]2O	MTT	48 h	0.31
COC(=O)c1c(N)sc(CCc2cc(OC)ccc2OC)c1C	–	48 h	30
CCc1ccc(CCOc2ccc(CC3SC(=O)NC3=O)cc2)nc1 (centres unmarked)	MTT	48 h	17.9
COc1ccccc1C(=O)c1cc2c(-c3ccccc3)c(O)ccc2o1	–	72 h	19
COc1ccc(OC)c(-c2cc(C#N)c(N)s2)c1	–	48 h	12
